Test results from PMC10245921 (bioRxiv, 2023).
Where “and” joins values, the source holds several entries; their conditions need not be identical. Identical values can stand only once. Where no end group is shown, it is not given here. The star is where a group is joined. FITC = O=C1OC2(c3ccc(O)cc3Oc3cc(O)ccc32)c2ccc(NC(=S)*)cc21

B1: FITC-conjugated CD44 peptide (SRRRCGQKKKLVINSGNGAVEDYK-FITC) (peptide)
peptide: SRRRCGQKKKLVINSGNGAVEDYK(FITC)

Legend:
MSN–CD44 interaction = MSN–CD44 interaction (Homo sapiens, UniProt P26038); experiment: MSN–CD44 TR-FRET assay; assay type: binding; conditions: for IC50: IC50, confirmatory TR-FRET dose response, Fig. 4D, primary hits; for increase in potency relative to compound 2: MSN–CD44 TR-FRET
Sequence of MSN–CD44 interaction (P26038 1-345): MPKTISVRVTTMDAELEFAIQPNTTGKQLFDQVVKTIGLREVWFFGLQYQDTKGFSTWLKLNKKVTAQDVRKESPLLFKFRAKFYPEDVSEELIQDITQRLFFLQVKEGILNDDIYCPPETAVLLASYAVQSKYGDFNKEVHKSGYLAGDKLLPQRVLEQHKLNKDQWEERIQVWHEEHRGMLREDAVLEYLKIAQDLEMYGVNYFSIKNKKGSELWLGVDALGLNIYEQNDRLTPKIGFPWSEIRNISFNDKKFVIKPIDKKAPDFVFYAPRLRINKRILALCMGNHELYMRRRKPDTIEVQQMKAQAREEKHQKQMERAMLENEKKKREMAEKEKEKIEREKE

[1] = target: GST-tagged MSN and Flag-tagged CD44 (Homo sapiens, UniProt P26038); experiment: GST-pull down assay in cell lysates; assay type: binding; conditions: full length proteins in cell lysates
Sequence of GST-tagged MSN and Flag-tagged CD44 (P26038 whole entry): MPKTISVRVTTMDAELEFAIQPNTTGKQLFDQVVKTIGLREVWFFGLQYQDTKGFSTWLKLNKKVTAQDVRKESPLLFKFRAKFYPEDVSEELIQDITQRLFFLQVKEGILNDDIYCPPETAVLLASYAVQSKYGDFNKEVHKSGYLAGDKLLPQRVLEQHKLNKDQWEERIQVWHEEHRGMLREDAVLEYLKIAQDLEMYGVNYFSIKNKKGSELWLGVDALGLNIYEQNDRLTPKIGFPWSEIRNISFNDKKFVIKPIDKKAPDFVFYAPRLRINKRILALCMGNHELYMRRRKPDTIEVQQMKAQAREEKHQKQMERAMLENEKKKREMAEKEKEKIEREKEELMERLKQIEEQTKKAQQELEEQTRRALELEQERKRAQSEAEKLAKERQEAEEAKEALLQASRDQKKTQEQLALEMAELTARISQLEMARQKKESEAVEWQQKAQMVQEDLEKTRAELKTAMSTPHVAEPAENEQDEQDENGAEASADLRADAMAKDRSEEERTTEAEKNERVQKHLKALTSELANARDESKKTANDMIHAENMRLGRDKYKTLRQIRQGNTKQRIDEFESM
Method in brief: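 HEK293 cells co-express full-length GST-MSN and Venus-Flag-CD44; Venus marks CD44 expression. Lysates are diluted in 10 mM HEPES pH 7.5, 150 mM NaCl, 0.25% Triton X-100 with protease and phosphatase inhibitors. They are dose-treated with test compound in DMSO, rotating 1 h at 4 °C, then captured on GST resin for 1.5 h at 4 °C and washed three times. SDS-PAGE and immunoblotting detect Flag (CD44) and GST (MSN). Two experiments.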

MSN FERM domain = MSN FERM domain (Homo sapiens, UniProt P26038); experiment: Surface plasmon resonance; assay type: binding
Sequence of MSN FERM domain (P26038 1-345): as the sequence (P26038 1-345) above
Method in brief: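 MSN FERM domain is amine-coupled to a CM5 chip in acetate pH 4, to 4000 RU. Multi-cycle kinetics use test compound at 0.5–8 μM. KD comes from a 1:1 binding model fit.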

[2] = target: LgBiT-MSN(T588D) and SmBit-CD44 (Homo sapiens, UniProt P26038, T558D); experiment: NanoBiT split luciferase assay in live cells; assay type: cell-based
Sequence of LgBiT-MSN(T588D) and SmBit-CD44 (P26038 whole entry T558D): as the sequence (P26038 whole entry) above, with T558D counted along it
Method in brief: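 HEK293T cells (DMEM, 10% FBS, penicillin/streptomycin, 37 °C, 5% CO2) are seeded at 6000 cells/well. Next day they are transfected with CD44-SmBiT (C-terminal) and LgBiT-MSN(T558D) (N-terminal) plasmids, 20 ng and 5 ng, using Fugene HD; LgBiT-MSN(T558A) is the negative control. After 18 h, 2-fold dilutions of test compound (6.25–0.098 μM, DMSO) are added for 3 h. Nano-Glo Live Cell Reagent is added for 20 min at 37 °C, then luminescence is read. Two independent experiments.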

MSN = MSN (Homo sapiens, UniProt P26038); experiment: Thermal shift assay of MSN with compounds; assay type: binding; conditions: two experiments
Sequence of MSN (P26038 1-345): as the sequence (P26038 1-345) above
Method in brief: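 Precipitate is removed by centrifugation, then the mix is incubated 30 min at RT. Sypro Orange is added at 20x and the sample ramped 25→95 °C at 1 °C/min. Tm comes from a Boltzmann fit; ΔTm versus DMSO is averaged over two experiments.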

[3] = Solubility by nephelometry; assay type: physicochemical
SYK-FCER1G = SYK-FCER1G (Homo sapiens, UniProt P43405); experiment: SYK TR-FRET counter screen; assay type: binding
[4] = target: 6His-tagged FERM domain of human MSN (residues 1–345), wild type (human, UniProt P26038 1-345); experiment: FRET or BRET
[5] = target: FERM domain of human MSN (residues 1–345), wild type, 6His tag cleaved (human, UniProt P26038 1-345); experiment: FRET or BRET
[6] = target: B1; experiment: FRET or BRET
[7] = IC50, CD44–MSN interaction in live cells (approximate), NanoBiT, live cells

**Q.** Which results are given for `Nc1ccc(C(=O)Nc2ccc(-c3nc4ccc(NC(=O)c5ccc(N)cc5)cc4s3)cc2)cc1.O=C(O)C(F)(F)F.O=C(O)C(F)(F)F` [Compound 1, 4-amino-N-(4-(6-(4-aminobenzamido)benzo[d]thiazol-2-yl)phenyl)benzamide bis(2,2,2-trifluoroacetate)]?
**A.** IC50 (MSN–CD44 interaction): 5000 to 20000 nM; activity in GST-pulldown assay [1]: active; Kd (MSN FERM domain): 4200 nM; IC50 [2, 7]: ~600 nM; IC50 ([2]; IC50, NanoBiT bioluminescence assay, HEK293 cells, 2 independent experiments): 570 nM and 690 nM; av. ΔTm of MSN compared to DMSO alone (MSN; at 20 μM): 1–2 °C

**Q.** What does the source list for `COc1ccccc1C(=O)Nc1ccc(-c2nc3ccccc3[nH]2)cc1` [Compound 2, N-(4-(1H-benzo[d]imidazol-2-yl)phenyl)-2-methoxybenzamide]?
**A.** IC50 (MSN–CD44 interaction): 5000 to 20000 nM; solubility in aqueous/PBS buffer [3]: low solubility; activity in GST-pulldown assay [1]: active; Kd (MSN FERM domain): 700 nM; IC50 [2, 7]: ~200 nM; av. ΔTm of MSN compared to DMSO alone (MSN; at 20 μM): 1–2 °C

**Q.** For `COc1ccc(C(=O)Nc2ccc(-c3nc4ccccc4[nH]3)cc2)c(OC)c1` [Compound 2a, N-(4-(1H-benzo[d]imidazol-2-yl)phenyl)-2,4-dimethoxybenzamide], which “increase in potency relative to compound 2” value (MSN–CD44 interaction) is on record?
**A.** The value was 8 fold.

**Q.** What about the “activity in the counter screen” value (SYK-FCER1G) of the same molecule?
**A.** Its value is “no activity”.

**Q.** And the “solubility in aqueous/PBS buffer” value [3]?
**A.** Its value is “improved solubility”.

**Q.** And the “activity in GST-pulldown assay” value [1]?
**A.** Its value is “able to inhibit”.

**Q.** What about the “av. ΔTm of MSN compared to DMSO alone” value (MSN; at 50 μM) of the same molecule?
**A.** The value was 1.3 °C.

**Q.** With `O=C(Nc1ccc(-c2nc3ccccc3[nH]2)cc1)c1cccc(Cl)c1` [Compound 2b, N-(4-(1H-benzo[d]imidazol-2-yl)phenyl)-3-chlorobenzamide] as the molecule, how does the “increase in potency relative to compound 2” value (MSN–CD44 interaction) read?
**A.** Its value is 2 fold.

**Q.** And the “activity in the counter screen” value (SYK-FCER1G)?
**A.** The value was “no activity”.

**Q.** What about the “solubility in aqueous/PBS buffer” value [3] of the same molecule?
**A.** Its value is “improved solubility”.

**Q.** What about the “activity in GST-pulldown assay” value [1] of the same molecule?
**A.** Its value is “able to inhibit”.

**Q.** What about the “av. ΔTm of MSN compared to DMSO alone” value (MSN; at 50 μM) of the same molecule?
**A.** Its value is 1.2 °C.

**Q.** Does B1 bind [4]?
**A.** Result: binds

**Q.** Does B1 bind [5]?
**A.** Result: binds

B2: FERM domain of human MSN (1–345) H288A, 6His tag cleaved (domain or fragment)
chain: MPKTISVRVTTMDAELEFAIQPNTTGKQLFDQVVKTIGLREVWFFGLQYQDTKGFSTWLKLNKKVTAQDVRKESPLLFKFRAKFYPEDVSEELIQDITQRLFFLQVKEGILNDDIYCPPETAVLLASYAVQSKYGDFNKEVHKSGYLAGDKLLPQRVLEQHKLNKDQWEERIQVWHEEHRGMLREDAVLEYLKIAQDLEMYGVNYFSIKNKKGSELWLGVDALGLNIYEQNDRLTPKIGFPWSEIRNISFNDKKFVIKPIDKKAPDFVFYAPRLRINKRILALCMGNAELYMRRRKPDTIEVQQMKAQAREEKHQKQMERAMLENEKKKREMAEKEKEKIEREKE
**Q.** With B2 as the molecule, how does the “fold higher concentration than wild type needed to inhibit” value [6] read?
**A.** Its value is 10 fold.

B3: FERM domain of human MSN (1–345) L281R, 6His tag cleaved (domain or fragment)
chain: MPKTISVRVTTMDAELEFAIQPNTTGKQLFDQVVKTIGLREVWFFGLQYQDTKGFSTWLKLNKKVTAQDVRKESPLLFKFRAKFYPEDVSEELIQDITQRLFFLQVKEGILNDDIYCPPETAVLLASYAVQSKYGDFNKEVHKSGYLAGDKLLPQRVLEQHKLNKDQWEERIQVWHEEHRGMLREDAVLEYLKIAQDLEMYGVNYFSIKNKKGSELWLGVDALGLNIYEQNDRLTPKIGFPWSEIRNISFNDKKFVIKPIDKKAPDFVFYAPRLRINKRIRALCMGNHELYMRRRKPDTIEVQQMKAQAREEKHQKQMERAMLENEKKKREMAEKEKEKIEREKE
**Q.** For B3, which “fold higher concentration than wild type needed to inhibit” value [6] is on record?
**A.** Its value is 10 fold.
